In one data set the test system is MV4-11. Put plainly: Antiproliferative activity against human MV4-11 cells after 72 hrs by MTS assay. The class given is functional, cell-based. As to conditions: MV4-11, 72 h. The procedure, abridged:
(§1)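 Cells kept at 37 °C in humidified 5% CO₂. RPMI 8226 and MM.1S were grown in RPMI-1640 with 10% FBS plus penicillin/streptomycin. Seeding per well was 5 × 10³ (RPMI 8226), 3 × 10⁴ (MM.1S) or 8 × 10³ (MV-4-11). Cells were treated with DMSO vehicle or graded concentrations, then given MTS/PMS for 2-4 h at 37 °C. OD read at 490 nm minus 690 nm background. Growth inhibition = (A_control − A_sample)/A_control; IC50 from variable-slope sigmoidal nonlinear fit.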
A general note: Tetrazolium dyes change colour on reduction, which living cells bring about.

In another data set the test system is RPMI-8226. Put plainly: Antiproliferative activity against human RPMI8226 cells after 72 hrs by MTS assay. It is filed as functional, cell-based. As to conditions: RPMI-8226, 72 h. The procedure, abridged:
as §1

Another data set deals with MM1.S. Put plainly: Antiproliferative activity against human MM1S cells after 72 hrs by MTS assay. It is filed as functional, cell-based. The procedure, abridged: as §1
Data set [1] addresses T1, Proteasome Macropain subunit MB1 (Homo sapiens, UniProt P28074).
T1 sequence (P28074 whole entry): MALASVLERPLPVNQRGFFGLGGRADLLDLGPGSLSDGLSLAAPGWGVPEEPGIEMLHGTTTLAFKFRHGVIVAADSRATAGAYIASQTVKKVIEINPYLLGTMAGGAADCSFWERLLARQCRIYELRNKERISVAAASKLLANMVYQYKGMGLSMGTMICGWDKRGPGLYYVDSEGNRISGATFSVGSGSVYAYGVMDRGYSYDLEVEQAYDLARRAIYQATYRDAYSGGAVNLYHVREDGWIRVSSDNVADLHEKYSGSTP
Put plainly: Inhibition of human hepatic cell derived 20s constitutive proteasome beta5 chymotrypsin-like activity using Suc-WLA-AMC as substrate preincubated for 15 mins followed by substrate addition and measured after 60 mins by fluorescence assay.

Data set [2] concerns the target T2, Proteasome Macropain subunit MB1 (Homo sapiens) (UniProt P28074).
T2 sequence (whole entry): T1 sequence (P28074 whole entry)
The data set is described as follows: Inhibition of human hepatic cell derived 20s constitutive proteasome beta5 chymotrypsin-like activity at 10 uM using Suc-WLA-AMC as substrate preincubated for 15 mins followed by substrate addition and measured after 60 mins by fluorescence assay relative to control.

The nature of data set [3]: Stability in human liver microsomes assessed as parent compound remaining at 1 uM measured after 30 mins by LC-MS/MS analysis. As to conditions: read-out: Stability. It is filed as ADME, Microsome. The procedure, abridged:
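Test compound at […] incubated with human liver microsomes (1.0 mg/mL protein) in 0.1 M PBS pH 7.4 with 1 mM NADPH. Microsomes preincubated 5 min at 37 °C; reaction started by compound addition and sampled at 0, 10, 20 and 30 min. Stopped with ice-cold methanol containing internal standard, then centrifuged at 15000g for 10 min. Supernatant analysed by LC-MS; % remaining = analyte/IS peak-area ratio relative to 0 min.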
In general terms: Liver microsomes are vesicles of endoplasmic reticulum, rich in cytochrome P450 enzymes.

The nature of data set [4]: Inhibition of human peripheral blood derived 20s immunoproteasome beta2 trypsin-like activity using […] as substrate preincubated for 15 mins followed by substrate addition and measured after 60 mins by fluorescence assay.
The target of data set [5] is T3, Proteasome subunit beta type-9 (Homo sapiens, UniProt P28065).
T3 sequence (P28065 whole entry): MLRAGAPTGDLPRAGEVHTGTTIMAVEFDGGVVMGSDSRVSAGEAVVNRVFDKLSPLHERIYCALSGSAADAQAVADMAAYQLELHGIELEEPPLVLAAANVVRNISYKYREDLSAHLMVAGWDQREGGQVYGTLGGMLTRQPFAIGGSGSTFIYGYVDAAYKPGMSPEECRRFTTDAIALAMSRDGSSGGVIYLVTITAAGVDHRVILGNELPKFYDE
Put plainly: Inhibition of human peripheral blood derived 20s immunoproteasome beta1 caspase-like activity using Suc-PAL-AMC as substrate preincubated for 15 mins followed by substrate addition and measured after 60 mins by fluorescence assay.

Data set [6] concerns the target T4, Proteasome subunit beta type-8 (Homo sapiens, UniProt P28062).
T4 sequence (P28062 whole entry): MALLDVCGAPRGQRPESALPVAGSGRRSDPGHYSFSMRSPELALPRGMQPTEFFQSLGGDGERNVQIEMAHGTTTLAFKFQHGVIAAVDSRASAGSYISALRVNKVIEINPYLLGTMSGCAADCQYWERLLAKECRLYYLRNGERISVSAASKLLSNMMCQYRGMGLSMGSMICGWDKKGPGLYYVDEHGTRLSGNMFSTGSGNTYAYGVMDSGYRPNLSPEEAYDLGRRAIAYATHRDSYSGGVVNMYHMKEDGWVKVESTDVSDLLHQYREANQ
The data set is described as follows: Inhibition of human peripheral blood derived 20s immunoproteasome beta5 chymotrypsin-like activity using […] as substrate preincubated for 15 mins followed by substrate addition and measured after 60 mins by fluorescence assay.

pIC50: −log10 of the molar value.

In general, pIC50 refers to −log10 of the IC50, conventionally taken in molar units. Read a low pIC50 as a large IC50. As to `CC(C)(C)CNC(=O)C[C@@H]1NC(=O)c2ccccc2OCCCCCCOC[C@@H](C(=O)NCc2ccccc2Cl)NC1=O`, the pIC50 with MV4-11 is 6.14; with RPMI-8226, 6.52; in the data set on MM1.S, 6.46; in data set [1], 6.90.

Consider `Cc1ccc(CNC(=O)[C@@H]2COCCCCCCOc3ccccc3C(=O)N[C@@H](CC(=O)NCC(C)(C)C)C(=O)N2)cc1`, for which the pIC50 in the data set on MV4-11 is 7.12; in the data set on RPMI-8226, 6.76; in the data set on MM1.S, 7.43; in data set [1], 7.17.

With `CC(C)C[C@H](NC(=O)[C@H](CCc1ccccc1)NC(=O)CN1CCOCC1)C(=O)N[C@@H](Cc1ccccc1)C(=O)N[C@@H](CC(C)C)C(=O)[C@@]1(C)CO1` [CARFILZOMIB], the results for the pIC50 with RPMI-8226 and in the data set with MM1.S were 8.70 and greater than 9.00, respectively.

What is called inhibition is the change of the read-out against control, counted positive when it falls. Low values mean a response near the control, high ones a response far below the control. Consider `O=C1N[C@@H](CCc2ccccc2)C(=O)N[C@H](C(=O)NCc2ccccc2Cl)COCCCCCCOc2ccccc21`, for which the inhibition in data set [2] was 36.7%.

With `Cc1ccc(CNC(=O)[C@@H]2COCCCCCCOc3ccccc3C(=O)N[C@@H](CCc3ccccc3)C(=O)N2)cc1`, the inhibition in [2] came to 38.4%.

Consider `CC(C)(C)CNC(=O)C[C@@H]1NC(=O)c2ccccc2OCCCCCCOC[C@@H](C(=O)NCc2ccccc2)NC1=O`, for which, in data set [1], the pIC50 was 6.18.

For the compound `Cc1ccc(CNC(=O)[C@@H]2Cc3cn(c4ccccc34)CCCCCn3ccnc3C(=O)N[C@@H](CC(=O)NCC(C)(C)C)C(=O)N2)cc1`, the pIC50 in the data set on MV4-11 was 7.28; with RPMI-8226, 7.23; in the data set on MM1.S, 7.77; in [1] it was 7.59.

Turning to `Cc1ccc(CNC(=O)[C@@H]2COCCCCCCCn3ccnc3C(=O)N[C@@H](CC(=O)NCC(C)(C)C)C(=O)N2)cc1`, the pIC50 in the data set with MV4-11 is 7.92; with RPMI-8226 it was 7.82; in [4] it was less than 5.00; in data set [5], less than 5.00; in data set [6], 7.72; with MM1.S, 8.22. The pIC50 in [1] was 7.47. Moreover, in [3], the remaining at 0.5 h, 1 µM was less than 20%.

`CC(C)C[C@H](NC(=O)[C@H](Cc1ccccc1)NC(=O)c1cnccn1)B(O)O` [BORTEZOMIB] showed a pIC50 in data set [4] of 6.29.

On to `CCCCCCOC[C@H](NC(=O)[C@H](CC(=O)NCC(C)(C)C)NC(=O)c1cnn(C)c1CCC)C(=O)NCc1ccc(C)cc1`, for which the pIC50 with MV4-11 was 7.14; with RPMI-8226, 7.01; in the data set on MM1.S it was 7.19; in data set [1], 8.05. For the same compound, the remaining at 0.5 h, 1 µM in data set [3] was less than 5%.

On to `Cc1ccc(CNC(=O)[C@@H]2COCCCCCCCc3c(cnn3C)C(=O)N[C@@H](CC(=O)NCC(C)(C)C)C(=O)N2)cc1`, for which the pIC50 in the data set with MV4-11 was 7.68; with RPMI-8226 it was 7.74; in data set [4], less than 5.00; in data set [5], less than 5.00; in data set [6] it was 7.46; in the data set with MM1.S it was 7.82. The pIC50 in data set [1] is 7.54. The remaining at 0.5 h, 1 µM in data set [3] was no less than 66%.

Take `Cc1ccc(CNC(=O)[C@H]2NC(=O)[C@H](CC(=O)NCC(C)(C)C)NC(=O)c3nccn3CCCCCCCO[C@H]2C)cc1`: the pIC50 is 6.68 in the data set on MV4-11, 7.57 in the data set on RPMI-8226, 6.66 with MM1.S and 7.30 in data set [1].

Regarding `Cc1ccc(CNC(=O)[C@@H]2COCCCCCCOc3c(cnn3C)C(=O)N[C@@H](CC(=O)NCC(C)(C)C)C(=O)N2)cc1`, the pIC50 is 7.26 in the data set with MV4-11, 7.24 in the data set on RPMI-8226, 7.64 with MM1.S and 7.52 in data set [1].

In [2], `COC[C@@H]1NC(=O)c2ccccc2OCCCCCCOC[C@@H](C(=O)NCc2ccccc2Cl)NC1=O` showed an inhibition of 34%.

The record behind these values is ChEMBL document CHEMBL4411311, “Exploration of novel macrocyclic dipeptide N-benzyl amides as proteasome inhibitors” (Eur J Med Chem, 2019).
